Bounds are passed on as bounds.

The subject of assay [1] is HCT-116 (colon cancer). Description: cell viability assay, HCT-116. It counts as cell-based. The note with it: Homo sapiens, HCT-116, read-out: IC50(HCT-116). In short, it runs like this:
(§1)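 Cell viability assays, run on proliferating tumour lines and on quiescent IMR-90 immortalized human fibroblasts, gave IC50 values. Cell preparation and sample handling were automated. The automation protocol changed between the earlier and the later test series.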

Assay [2] deals with A2058 (melanoma). Kind of assay: proliferative cell growth inhibition assay, A2058. It counts as cell-based. The note with it: Homo sapiens, A2058, read-out: IC50(cell line) A2058. In short, it runs like this:
as §1

Assay [3] relates to H522-T1 (nonsmall cell lung cancer). Description: proliferative cell growth inhibition assay, H522-T1. It counts as cell-based. Conditions: H522-T1, read-out: IC50(cell line) H522-T1. In short, it runs like this:
as §1

Assay [4] deals with HCT-116 (colon cancer). Description: proliferative cell growth inhibition assay, HCT-116. It counts as cell-based. The note with it: Homo sapiens, HCT-116, read-out: IC50(cell line) HCT-116. The method, boiled down:
as §1

Assay [5] relates to quiescent IMR-90 immortalized human fibroblasts. Description: IMR-90 cytotoxicity assay. The class given is cell-based. Conditions: IMR-90, read-out: IC50(cell line) IMR-90. The method, boiled down:
as §1

Assay [6] deals with wide range of cancer cell lines. Conditions: initially reported; cited from earlier work.

By IC50 is commonly meant the concentration at which inhibition is half-maximal. On to `C=C(C)CC(OC)[C@H](O)C(=O)N[C@@H](OC)[C@@H]1C[C@@H](O)C(C)(C)[C@@H](C[C@H](O)[C@@H](C)[C@H]2Cc3c(C)c(O)cc(O)c3C(=O)O2)O1` (single isomer, unassigned; (+)) [compound 1, (+)-irciniastatin A], for which the IC50 in assay [1] came to 0.2 nM; in assay [2], 0.4 nM; in assay [3], 1 nM; in assay [4], 4 nM; in assay [5], 27 nM. Further, in assay [6], the “differential activities against cancer cell lines” value is greater than 10000 fold.

These data come from paper PMC4782725 (The Journal of Organic Chemistry, 2016).
